ChEMBL document CHEMBL2029266, “Discovery and evaluation of selective N-type calcium channel blockers: 6-unsubstituted-1,4-dihydropyridine-5-carboxylic acid derivatives” (Bioorg Med Chem Lett, 2012)
pIC50: −log10 of the molar value.

Columns and labels:
[1] = biological target: Voltage-dependent N-type calcium channel subunit alpha-1B (Homo sapiens, UniProt Q00975); assay: Inhibition of N-type voltage-dependent calcium channel CaV2.2 in human IMR32 cells assessed as inhibition of KCl-induced increase in intracellular calcium concentration preincubated for 4 to 5 mins before KCl challenge; assay type: cell-based, IMR-32
Summary of the method: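 IMR-32 cells on poly-L-lysine/collagen dishes, differentiated with 1 mM dibutyl-cAMP and 2.5 µM bromodeoxyuridine for 10–14 days. Loaded with 2.5 µM fura-2/AM, 37 °C, 30 min. HEPES recording medium with 1 µM nifedipine throughout. Calcium rise evoked by 60 mM KCl for 6 s, repeated every 5 min. Compound at 0.1, 1 or 10 µM; IC50 from ≥2 independent experiments.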

[2] = biological target: L-type voltage-dependent calcium channel (Rattus norvegicus, UniProt P22002+P27732+Q02485); assay: (§1) Inhibition of L-type voltage-dependent calcium channel in Sprague-Dawley rat aorta at 10 uM by Magnus method; assay type: tissue-based; settings: Sprague-Dawley, isolated rat aorta
Summary of the method: (§2)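 Rat aortic ring in organ bath, Tyrode's solution pH 7.4, 37 °C, 95% O2/5% CO2. Equilibrated 1 h at 2 g resting tension. Then exposed to high-K+ Tyrode (50 mM KCl replacing NaCl) and to normal Tyrode, 45 min each. Activity reported as inhibition or IC50.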

[3] = biological target: T1, Voltage-gated L-type calcium channel (Rattus norvegicus, UniProt P22002+Q02485+P27732); assay: Inhibition of L-type voltage-dependent calcium channel in Sprague-Dawley rat aorta by Magnus method; assay type: tissue-based; summary of the method: as §2
[4] = biological target: T1, Voltage-gated L-type calcium channel; assay: as §1; assay type: tissue-based; settings: 10 µM; summary of the method: as §2
Rattus norvegicus [5] = assay: Analgesic activity in Sprague-Dawley rat assessed as inhibition of formalin-induced pain at 3 mg/kg, po; assay type: functional
Summary of the method: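 Rats received formalin by footpad injection, and phase II pain responses were scored. Compound given orally. Inhibition is expressed as % versus the control group, n = 5.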

Rattus norvegicus [6] = assay: Analgesic activity in Sprague-Dawley rat assessed as inhibition of formalin-induced pain at 100 mg/kg, po; assay type: functional
Summary of the method: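 Formalin injected into the rat footpad; phase II pain responses scored after oral dosing. Read-out is % inhibition relative to the control group, n = 3 animals at this dose.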

Sequence of Voltage-dependent N-type calcium channel subunit alpha-1B (Q00975 whole entry): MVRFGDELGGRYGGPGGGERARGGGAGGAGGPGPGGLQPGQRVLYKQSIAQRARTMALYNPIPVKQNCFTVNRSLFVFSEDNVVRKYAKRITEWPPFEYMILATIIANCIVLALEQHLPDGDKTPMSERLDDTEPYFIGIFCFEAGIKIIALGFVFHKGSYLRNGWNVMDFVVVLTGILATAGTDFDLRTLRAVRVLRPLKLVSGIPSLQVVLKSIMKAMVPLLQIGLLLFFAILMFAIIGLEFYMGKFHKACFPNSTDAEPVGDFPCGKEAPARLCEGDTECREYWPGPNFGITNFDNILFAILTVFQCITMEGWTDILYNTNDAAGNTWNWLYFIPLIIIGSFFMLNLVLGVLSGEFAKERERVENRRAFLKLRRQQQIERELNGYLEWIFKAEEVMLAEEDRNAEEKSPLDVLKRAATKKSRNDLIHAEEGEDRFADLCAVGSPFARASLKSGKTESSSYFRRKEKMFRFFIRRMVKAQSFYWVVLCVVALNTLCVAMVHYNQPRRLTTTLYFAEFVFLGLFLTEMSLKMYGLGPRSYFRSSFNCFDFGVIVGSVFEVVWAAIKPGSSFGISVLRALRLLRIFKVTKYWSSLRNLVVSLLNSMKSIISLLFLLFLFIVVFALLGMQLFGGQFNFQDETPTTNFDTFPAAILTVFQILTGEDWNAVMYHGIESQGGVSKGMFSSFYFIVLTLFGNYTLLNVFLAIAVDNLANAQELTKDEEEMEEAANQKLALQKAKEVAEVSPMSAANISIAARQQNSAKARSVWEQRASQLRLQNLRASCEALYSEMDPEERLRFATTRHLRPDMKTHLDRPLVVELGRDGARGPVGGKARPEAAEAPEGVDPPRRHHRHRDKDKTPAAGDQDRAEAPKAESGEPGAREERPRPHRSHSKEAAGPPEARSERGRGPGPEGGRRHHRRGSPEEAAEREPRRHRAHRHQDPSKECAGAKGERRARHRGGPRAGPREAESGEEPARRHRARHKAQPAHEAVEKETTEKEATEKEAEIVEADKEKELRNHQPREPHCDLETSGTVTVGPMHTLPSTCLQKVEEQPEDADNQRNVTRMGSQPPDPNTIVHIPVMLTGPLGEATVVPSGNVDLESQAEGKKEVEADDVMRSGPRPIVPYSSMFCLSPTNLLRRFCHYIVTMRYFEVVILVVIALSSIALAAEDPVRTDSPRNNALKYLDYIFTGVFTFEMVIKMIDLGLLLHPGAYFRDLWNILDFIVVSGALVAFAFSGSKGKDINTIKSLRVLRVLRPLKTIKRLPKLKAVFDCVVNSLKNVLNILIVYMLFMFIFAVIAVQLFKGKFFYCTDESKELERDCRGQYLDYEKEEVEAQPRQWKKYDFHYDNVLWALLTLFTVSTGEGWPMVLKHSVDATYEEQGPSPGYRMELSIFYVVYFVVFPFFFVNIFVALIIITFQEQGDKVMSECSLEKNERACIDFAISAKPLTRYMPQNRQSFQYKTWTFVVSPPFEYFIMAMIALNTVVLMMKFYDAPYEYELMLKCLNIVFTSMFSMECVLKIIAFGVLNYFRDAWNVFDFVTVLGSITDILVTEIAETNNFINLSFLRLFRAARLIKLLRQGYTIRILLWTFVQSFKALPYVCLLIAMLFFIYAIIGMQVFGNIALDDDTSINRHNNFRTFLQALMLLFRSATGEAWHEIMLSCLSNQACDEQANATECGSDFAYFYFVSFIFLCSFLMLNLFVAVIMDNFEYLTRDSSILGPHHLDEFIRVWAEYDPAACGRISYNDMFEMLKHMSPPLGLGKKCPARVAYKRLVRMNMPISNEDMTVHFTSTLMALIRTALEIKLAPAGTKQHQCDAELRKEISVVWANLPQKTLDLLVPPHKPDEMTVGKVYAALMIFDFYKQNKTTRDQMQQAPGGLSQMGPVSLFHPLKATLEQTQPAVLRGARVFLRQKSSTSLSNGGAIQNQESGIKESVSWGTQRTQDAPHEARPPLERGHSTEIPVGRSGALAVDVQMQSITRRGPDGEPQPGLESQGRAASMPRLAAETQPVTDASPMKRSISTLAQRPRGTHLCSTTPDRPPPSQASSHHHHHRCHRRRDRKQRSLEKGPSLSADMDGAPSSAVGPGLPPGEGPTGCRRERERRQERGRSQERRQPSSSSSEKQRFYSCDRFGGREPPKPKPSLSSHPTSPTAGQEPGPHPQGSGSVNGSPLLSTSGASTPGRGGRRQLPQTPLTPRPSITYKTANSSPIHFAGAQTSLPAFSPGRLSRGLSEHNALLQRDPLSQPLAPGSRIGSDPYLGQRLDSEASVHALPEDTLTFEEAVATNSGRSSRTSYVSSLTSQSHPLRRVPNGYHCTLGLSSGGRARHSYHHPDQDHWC

Compound	pIC50 [1]	inhibition at 10 µM [2]	further results
COC(OC)C1=C(C(=O)OC/C=C/c2ccccc2)C(c2cccc(Cl)c2)C(C(=O)O)=CN1 (centres undefined)	5.96	44%	–
COC(OC)C1=C(C(=O)OC/C=C/c2ccccc2)C(c2ccc(Cl)cc2)C(C(=O)O)=CN1 (centres undefined)	5.96	7.9%	–
COC(OC)C1=C(C(=O)OC/C=C/c2ccccc2)C(c2cc(Cl)cc(Cl)c2)C(C(=O)O)=CN1 (centres undefined)	6.00	4%	–
COC(OC)C1=C(C(=O)OC/C=C/c2ccccc2)C(c2ccc(Cl)c(Cl)c2)C(C(=O)O)=CN1 (centres undefined)	6.28	31%	–
COc1ccc(C2C(C(=O)O)=CNC(C(OC)OC)=C2C(=O)OC/C=C/c2ccccc2)cc1Cl (centres undefined)	5.82	26%	–
COc1c(Cl)cc(C2C(C(=O)O)=CNC(C(OC)OC)=C2C(=O)OC/C=C/c2ccccc2)cc1Cl (centres undefined)	5.92	20%	–
COC(OC)C1=C(C(=O)OC/C=C/c2ccccc2)C(c2cccc(C(F)(F)F)c2)C(C(=O)O)=CN1 (centres undefined)	5.96	17%	–
O=C(O)C1=CNC=C(C(=O)OC/C=C/c2ccccc2)C1c1cccc(Cl)c1 (centres undefined)	5.80	–	IC50 [3]: 9100 nM
O=C(O)C1=CNC=C(C(=O)OC/C=C/c2ccccc2)C1c1ccc(Cl)cc1 (centres undefined)	5.92	16%	–
O=C(O)C1=CNC=C(C(=O)OC/C=C/c2ccccc2)C1c1ccc(Cl)c(Cl)c1 (centres undefined)	6.12	41%	–
O=C(O)C1=CNC=C(C(=O)OC/C=C/c2ccccc2)C1c1cccc(C(F)(F)F)c1 (centres undefined)	5.92	40%	–
COc1ccc(C2C(C(=O)O)=CNC=C2C(=O)OC/C=C/c2ccccc2)cc1Cl (centres undefined)	5.89	15%	–
COC(OC)C1=C(C(=O)OC/C=C/c2ccccc2)C(c2cccc(Cl)c2)C(C(=O)O)=C(C)N1 (centres undefined)	5.52	–	–
COc1c(Cl)cc(C2C(C(=O)O)=CNC=C2C(=O)OC/C=C/c2ccccc2)cc1Cl (single isomer, unassigned; (+))	6.14	–	inhibition (INH) [4]: 6.5%; IC50 [3]: 44000 nM; inhibition in vivo at 3 mg/kg (Rattus norvegicus [5]): 35%
COc1c(Cl)cc(C2C(C(=O)O)=CNC=C2C(=O)OC/C=C/c2ccccc2)cc1Cl (stereo in doubt; 3f)	6.24	–	inhibition (INH) [4]: 19%
COc1c(Cl)cc(C2C(C(=O)O)=CNC=C2C(=O)OC/C=C/c2ccccc2)cc1Cl (stereo in doubt; (-)-3f)	6.08	–	inhibition (INH) [4]: 28%
NCC1(CC(=O)O)CCCCC1 [GABAPENTIN]	–	–	inhibition in vivo at 100 mg/kg (Rattus norvegicus [6]): 33%
